Assay results of several laboratories.
TNKS: Poly [ADP-ribose] polymerase tankyrase-1 (TNKS, Homo sapiens, UniProt O95271)
FABP4: Fatty acid-binding protein, adipocyte (FABP4, Homo sapiens, UniProt P15090)
AKT1: RAC-alpha serine/threonine-protein kinase (AKT1, Homo sapiens, UniProt P31749)
CYP2C9: Cytochrome P450 2C9 (CYP2C9, Homo sapiens, UniProt P11712)
CDK9 with cyclin T1: Cyclin-dependent kinase 9, with cyclin T1 (CDK9, Homo sapiens, UniProt P50750)
DPP4: Dipeptidyl peptidase 4 (DPP4, Homo sapiens, UniProt P27487)
SLC22A13: SLC22A13 (Homo sapiens, UniProt Q9Y226)
MAPK3: Mitogen-activated protein kinase 3 (MAPK3, Homo sapiens, UniProt P27361)

Structure (SMILES)	target	assay	system	setting	IC50 [µM]
COc1cc(-c2ccccc2)ncc1C(=O)Nc1ccc2c(=O)[nH]c(-c3ccc(C(C)(C)O)cc3)nc2c1	TNKS	enzyme activity, inhibitor			0.0869
CCCCCCC(=O)O	FABP4	ligand displacement, fluorescence		pH 7.5	348
OC1(c2ccc(-c3ccnc4[nH]cc(F)c34)cc2)CCCNCC1 (centres unmarked)	AKT1	target engagement in cells, BRET			34.5
C=CCn1c(=O)c2cnc(Nc3ccc(N4CCN(C)CC4)cc3)nc2n1-c1ccc2c(n1)[C@@](O)(CC)CC2	CYP2C9	enzyme activity, inhibitor			50
CC(C)(O)c1ccc(-c2nc3cc(NC(=O)c4cnc(Oc5ccccc5)nc4)ccc3c(=O)[nH]2)cc1	TNKS	enzyme activity, inhibitor			0.392
COc1cc(C(=O)NS(=O)(=O)c2ccccc2C)ccc1Cc1cn(C)c2ccc(NC(=O)OC3CCCC3)cc12	Protein disulfide-isomerase A3 (PDIA3, Homo sapiens, UniProt P30101)	enzyme activity, inhibitor			25
CN(C)C(=O)c1cc2cnc(Nc3ccc4c(=O)cc(N5CCNCC5)oc4c3)nc2n1C1CCCC1	CDK9 with cyclin T1	enzyme activity, inhibitor, radiometric			0.00106
CNS(=O)(=O)c1ccc(Nc2ncc(C(F)(F)F)c(N3CCC(C)(O)CC3)n2)c(C)c1	CDK9 with cyclin T1	enzyme activity, inhibitor, radiometric			> 10
O=C(O)C(F)(F)C(F)(F)C(F)(F)C(F)(F)C(F)(F)C(F)(F)C(F)(F)C(F)(F)C(F)(F)C(F)(F)C(F)(F)F	FABP4	ligand displacement, fluorescence		pH 7.5	1.61
CN(C)C(=O)c1cc2cnc(Nc3cc(C(F)(F)F)c(-c4cccc5c(=O)cc(N6CCOCC6)oc45)cn3)nc2n1C1CCCC1	CDK9 with cyclin T1	enzyme activity, inhibitor, radiometric			> 10
Fc1c[nH]c2nccc(-c3ccc(C4CCNCC4)cc3)c12	AKT1	enzyme activity, inhibitor, radiometric			0.895
CNS(=O)(=O)c1ccc(Nc2ncc3cc(Cl)c(=O)n(C4CCCC4)c3n2)c(C)c1	CDK9 with cyclin T1	enzyme activity, inhibitor, radiometric			> 10
O=C(NO)c1ccc(Cn2cnc3c(Nc4ccc(Cl)cc4)ncnc32)cc1	AKT1	enzyme activity, inhibitor, radiometric			> 20
CCCCCCCCCCCC(=O)O	FABP4	ligand displacement, fluorescence		pH 7.5	2.28
C[C@@H]1CNC[C@H](C)[C@@]1(O)c1ccc(-c2ccnc3[nH]cc(F)c23)cc1	AKT1	target engagement in cells, BRET			38.9
Cc1nc2n(c(=O)c1CCN1CCC(c3noc4cc(F)ccc34)CC1)CCCC2O (centres unmarked)	DPP4	enzyme activity, inhibitor, absorbance			48.9
CCc1oc2cc(F)ccc2c1C(=O)c1cc(Br)c(O)c(Br)c1	SLC22A13	transporter uptake, inhibitor, radiometric		oocytes	39.6
CNS(=O)(=O)c1ccc(Nc2ncc(C(F)(F)F)c(N3CCCC(C)(O)C3)n2)c(C)c1 (centres unmarked)	CDK9 with cyclin T1	enzyme activity, inhibitor, radiometric			> 10
O=C(O)C(F)(F)C(F)(F)C(F)(F)C(F)(F)C(F)(F)C(F)(F)C(F)(F)C(F)(F)C(F)(F)C(F)(F)C(F)(F)C(F)(F)C(F)(F)C(F)(F)C(F)(F)F	Sterol carrier protein 2 (Homo sapiens, UniProt P22307)	ligand displacement, fluorescence			19.1
c1cc(-c2ccc(C3CCNCC3)cc2)c2cc[nH]c2n1	AKT1	target engagement in cells, BRET			> 50
COc1ccc(-c2coc3cc(O)ccc3c2=O)cc1O	CYP2C9	enzyme activity, inhibitor	human, liver microsomes	15 min	13.3
COc1cc(Cl)ncc1C(=O)Nc1ccc2c(=O)[nH]c(-c3ccc(C(C)(C)O)cc3)nc2c1	TNKS	enzyme activity, inhibitor			0.303

Structure (SMILES)	target	assay	system	setting	IC50 [µM]
CC1CNCCC1(O)c1ccc(-c2ccnc3[nH]cc(F)c23)cc1 (centres unmarked)	AKT1	enzyme activity, inhibitor, radiometric			0.132
CCc1oc2cc(F)c(F)cc2c1C(=O)c1cc(Br)c(O)c(Br)c1	SLC22A13	transporter uptake, inhibitor, radiometric		oocytes	9.7
O=c1c(-c2ccc(O)cc2)coc2cc(O)ccc12	CYP2C9	enzyme activity, inhibitor	human, liver microsomes	15 min	6.6
Clc1ccc(C2(c3ccc(-c4ccnc5[nH]ccc45)cc3)CCNCC2)cc1	AKT1	target engagement in cells, BRET			0.046
CN(C)C(=O)c1cc2cnc(Nc3cncc(-c4ccc5c(=O)cc(N6CCOCC6)oc5c4)c3)nc2n1C1CCCC1	CDK9 with cyclin T1	enzyme activity, inhibitor, radiometric			0.00057
O=C(O)C(F)(F)C(F)(F)C(F)(F)C(F)(F)C(F)(F)C(F)(F)C(F)(F)C(F)(F)C(F)(F)C(F)(F)C(F)(F)C(F)(F)F	FABP4	ligand displacement, fluorescence		pH 7.5	2.12
CN(C)C(=O)c1cc2cnc(Nc3ccc(-c4ccc5c(=O)cc(N6CCOCC6)oc5c4)cc3)nc2n1C1CCCC1	CYP2C9	enzyme activity, inhibitor, fluorescence		pH 8	0.044
O=C(Nc1ccc2[nH]nc(-c3ccncc3)c2c1)[C@@H]1CCN(CC(=O)N2CCN(c3ccc(-c4ncccn4)cc3)CC2)C1	MAPK3	enzyme activity, inhibitor			0.00499
COc1ccc(-c2oc3cc(Nc4ncc5cc(C(=O)N(C)C)n(C6CCCC6)c5n4)ccc3c(=O)c2F)cc1	CDK9 with cyclin T1	enzyme activity, inhibitor, radiometric			0.0276
CCCCCCCCCCC(=O)O	FABP4	ligand displacement, fluorescence		pH 7.5	2.25
Cc1nc2c(F)cc(-c3ccnc(Nc4ccc5c(=O)cc(N6CCOCC6)oc5c4)n3)cc2n1C(C)C	CDK9 with cyclin T1	enzyme activity, inhibitor, radiometric			0.024
OC1(c2ccc(-c3ccnc4[nH]cc(F)c34)cc2)CCNC1 (centres unmarked)	AKT1	target engagement in cells, BRET			18.1
c1ccc(-c2ccc3c(c2)NC(C2Nc4cc(-c5ccccc5)ccc4O2)O3)cc1 (centres unmarked)	MAPK3	enzyme activity, inhibitor, ADP detection			10.6
COc1ccc2c(=O)[nH]c3c(nnn3Cc3ccc(C)cc3)c2c1	TNKS	enzyme activity, inhibitor, fluorescence			0.112
CN(C)C(=O)c1cc2cnc(Nc3ccc(-c4cccc5c(=O)cc(N6CCOCC6)oc45)cn3)nc2n1C1CCCC1	CDK9 with cyclin T1	enzyme activity, inhibitor, radiometric			4.15
C[C@]12CC[C@@H]3c4ccc(O)cc4C[C@@H](CCCCCCCCC[S+]([O-])CCCC(F)(F)C(F)(F)F)[C@H]3[C@@H]1CC[C@@H]2O (some centres unmarked)	DPP4	enzyme activity, inhibitor, absorbance			66.3
Nc1ncnc2c1ncn2[C@@H]1O[C@H](CSCC[C@H](N)C(=O)O)[C@@H](O)[C@H]1O	Histone-lysine N-methyltransferase SETDB1 (SETDB1, Homo sapiens, UniProt Q15047)	enzyme activity, inhibitor			2.21
CNS(=O)(=O)c1ccc(Nc2ncc(C(F)(F)F)c([C@H]3CC[C@@](C)(O)CC3)n2)c(C)c1	CDK9 with cyclin T1	enzyme activity, inhibitor, radiometric			> 10
CC(C)(O)c1ccc(-c2nc3cc(NC(=O)c4cnc(OCc5ccccc5)nc4)ccc3c(=O)[nH]2)cc1	TNKS	enzyme activity, inhibitor			6.36
COc1ccc(-c2cc(=O)c3cccc(Nc4ncc5cc(C(=O)N(C)C)n(C6CCCC6)c5n4)c3o2)cc1	CDK9 with cyclin T1	enzyme activity, inhibitor, radiometric			> 10
OC1(c2ccc(-c3ccnc4[nH]cc(F)c34)cc2)CCCNC1 (centres unmarked)	AKT1	target engagement in cells, BRET			22.4
CC(=O)N1C(=O)NC(C)=C(C(=O)OCc2ccccc2)C1c1cccc([N+](=O)[O-])c1 (racemic)	Voltage-dependent T-type calcium channel subunit alpha-1H (CACNA1H, Homo sapiens, UniProt O95180)	ion current, inhibitor, patch clamp			3.6
